Reference: ChEMBL document CHEMBL1177860, “Design, synthesis, and pharmacological evaluation of the aqueous prodrugs of desmethyl anethole trithione with hepatoprotective activity” (Eur J Med Chem, 2010)

Legend:
[1] = Chemical stability in phosphate buffer solution at pH 1.10 to 12.02 at 37 degC up to 24 hrs by HPLC analysis; assay type: physicochemical; conditions: pH 1.1, 24 h
How it was run: (§1)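 Phosphate buffers at pH 1.10, 4.02, 6.84, 9.14 and 12.02, held at 37 °C and at 60 °C. Remaining compound quantified by HPLC at 0, 1, 2, 4, 8, 16 and 24 h.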

[2] = Aqueous solubility in water after 24 hrs by HPLC analysis; assay type: physicochemical
How it was run: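 Water (10 mL) added to the solid; sonicated 5 min, then stirred 24 h in a 25 °C water bath. Centrifuged at 10 000 rpm for 10 min, supernatant membrane-filtered and quantified by HPLC.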

[3] = test system: Plasma; assay: Stability in mouse plasma up to 12 hrs by HPLC analysis; assay type: ADME, cell-free
How it was run: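 Aqueous compound solution (1.0 mL, 50 stock) added to 5 mL mouse plasma, kept at 37 ± 1 °C. 200 aliquots taken at 0, 1, 2, 4, 8 and 12 h, mixed with 400 acetonitrile for 5 min, centrifuged at 10 000 rpm for 5 min, and supernatant analysed by HPLC.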

[4] = Chemical stability in phosphate buffer solution at pH 1.10 to 6.84 at 60 degC up to 24 hrs by HPLC analysis; assay type: physicochemical; conditions: pH 1.1, 24 h; how it was run: as §1
[5] = test system: Mus musculus; assay: Hepatoprotective activity in Kunming mouse assessed as reduction of CCL4-induced increase of serum ALT level at 1 mg/kg, ip administered 0.5 hrs before CCL4 challenge measured after 16 hrs; assay type: functional; conditions: route intraperitoneal
How it was run: (§2)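 Adult male Kunming mice (20–22 g), fasted the day before, in groups of ten. Compound given ip at 1, 2 or 4 mg/kg, followed 0.5 h later by ip CCl₄ (5 mL/kg as 0.2% peanut oil solution). Controls: saline alone, and CCl₄ alone. Orbital blood taken at 16 h; serum assayed for ALT and AST. Mean ± S.D., compared with the CCl₄ group.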

[6] = test system: Mus musculus; assay: Hepatoprotective activity in Kunming mouse assessed as reduction of CCL4-induced increase of serum ALT level at 4 mg/kg, ip administered 0.5 hrs before CCL4 challenge measured after 16 hrs; assay type: functional; conditions: route intraperitoneal; how it was run: as §2
[7] = test system: Mus musculus; assay: Hepatoprotective activity in Kunming mouse assessed as reduction of CCL4-induced increase of serum ALT level at 2 mg/kg, ip administered 0.5 hrs before CCL4 challenge measured after 16 hrs; assay type: functional; conditions: route intraperitoneal; how it was run: as §2
[8] = test system: Mus musculus; assay: Hepatoprotective activity in Kunming mouse assessed as reduction of CCL4-induced increase of serum AST level at 4 mg/kg, ip administered 0.5 hrs before CCL4 challenge measured after 16 hrs; assay type: functional; conditions: route intraperitoneal; how it was run: as §2
[9] = test system: Mus musculus; assay: Hepatoprotective activity in Kunming mouse assessed as reduction of CCL4-induced increase of serum AST level at 2 mg/kg, ip administered 0.5 hrs before CCL4 challenge measured after 16 hrs; assay type: functional; conditions: route intraperitoneal; how it was run: as §2
[10] = test system: Mus musculus; assay: Hepatoprotective activity in Kunming mouse assessed as reduction of CCL4-induced increase of serum AST level at 1 mg/kg, ip administered 0.5 hrs before CCL4 challenge measured after 16 hrs; assay type: functional; conditions: route intraperitoneal; how it was run: as §2
[11] = test system: Mus musculus; assay: In vivo metabolic stability in Kunming mouse assessed as 5-(4-hydroxyphenyl)-3H-1,2-dithiole-3-thione level in plasma at 10 mg/kg, ip measured up to 8 hrs by HPLC analysis; assay type: ADME, organism-based; design: dose 10 mg/kg, route intraperitoneal
How it was run: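 Male Kunming mice, ten groups of four, given 10.00 mg/kg ip. Orbital blood (0.5 mL) taken into heparinized tubes at 0.02–8 h. Plasma precipitated with 2 volumes acetonitrile, sonicated, centrifuged, and analysed by HPLC at 354 nm. Plasma calibration curve spans 0.05–31.11 with six points; QC at three levels.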

Row | SMILES | Stability [1] | solubility at 24 h [2] [µg/mL] | Stability [3] | Stability [4] | Activity [5] [IU/L] | Activity [6] [IU/L] | Activity [7] [IU/L] | Activity [8] [IU/L] | Activity [9] [IU/L] | Activity [10] [IU/L] | Stability [11]
1 | Cl.S=c1cc(-c2ccc(OCCN3CCOCC3)cc2)ss1 | Stable | > 20000 | Stable | Stable | 595.4 | 457.7 | 468 | 824.9 | 552.5 | 851.7 | 
2 | Cl.S=c1cc(-c2ccc(OCCN3CCCC3)cc2)ss1 | Stable | > 20000 | Stable | Stable | 416.6 | 561.5 | 535.9 | 607.8 | 582.9 | 501.2 | 
3 | Cl.S=c1cc(-c2ccc(OCCN3CCCCC3)cc2)ss1 | Stable | > 20000 | Stable | Stable | 169.3 | 382.9 | 259.6 | 423.9 | 416.8 | 920.6 | 
4 | S=c1cc(-c2ccc(OCC[n+]3ccccc3)cc2)ss1.[Br-] | Stable | 2300 | Stable | Stable | 426.1 | 685 | 630.1 | 784.3 | 617.8 | 559.2 | 
5 | CN(C)c1cc[n+](CCOc2ccc(-c3cc(=S)ss3)cc2)cc1.[Br-] | Stable | 2800 | Stable | Stable |  |  |  |  |  |  | 
6 | CN(C)CCOc1ccc(-c2cc(=S)ss2)cc1.Cl | Stable | > 20000 | Stable | Stable | 216.5 | 171.6 | 109.7 | 284.1 | 215.7 | 310.9 | Stable
7 | CC[N+](CC)(CC)CCOc1ccc(-c2cc(=S)ss2)cc1.[Br-] | Stable | 3500 | Stable | Stable |  |  |  |  |  |  | 
8 | Oc1ccc(-c2cc(=S)ss2)cc1 | Stable | < 130 | Stable | Stable |  |  |  |  |  |  | 
9 | COc1ccc(-c2cc(=S)ss2)cc1 [ANETHOLTRITHION] | Stable | < 10 | Stable | Stable | 150.7 | 177.2 | 112.4 | 407.1 | 265.9 | 269.6 | 
